Reference: ChEMBL document CHEMBL4321879, “Novel Class of Colony-Stimulating Factor 1 Receptor Kinase Inhibitors Based on an o-Aminopyridyl Alkynyl Scaffold as Potential Treatment for Inflammatory Disorders” (J Med Chem, 2020)

How the values were obtained:
[1] = target: Macrophage colony-stimulating factor 1 receptor (Homo sapiens, UniProt P07333); experiment: Inhibition of recombinant CSF1R (unknown origin) using poly (Glu, Tyr)4:1 as substrate measured after 1 hr by ELISA
[2] = target: Fibroblast growth factor receptor 1 (Homo sapiens, UniProt P11362); experiment: Inhibition of recombinant human N-terminal GST-tagged FGFR1 (456 to 765 residues) expressed in baculovirus infected Sf21 insect cells using poly (Glu, Tyr)4:1 as substrate measured after 1 hr by ELISA
Procedure, shortened: (§1)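 Recombinant kinase was incubated with compound in reaction buffer containing 5 μM ATP, in wells precoated with poly(Glu,Tyr) 4:1, for 1 h at 37 °C. Phosphorylation was detected by ELISA.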

[3] = target: Fibroblast growth factor receptor 2 (Homo sapiens, UniProt P21802); experiment: Inhibition of recombinant human N-terminal His6-tagged FGFR2 (456 to 770 residues) expressed in baculovirus infected Sf21 insect cells using poly (Glu, Tyr)4:1 as substrate measured after 1 hr by ELISA; procedure, shortened: as §1
[4] = target: Fibroblast growth factor receptor 3 (Homo sapiens, UniProt P22607); experiment: Inhibition of recombinant human N-terminal His6-tagged FGFR3 (447 to 761 residues) expressed in baculovirus infected Sf21 insect cells using poly (Glu, Tyr)4:1 as substrate measured after 1 hr by ELISA; procedure, shortened: as §1
[5] = target: Fibroblast growth factor receptor 4 (Homo sapiens, UniProt P22455); experiment: Inhibition of recombinant human N-terminal His6-tagged FGFR4 (442 to 755 residues) expressed in baculovirus infected Sf21 insect cells using poly (Glu, Tyr)4:1 as substrate measured after 1 hr by ELISA
Procedure, shortened: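 ELISA kinase assay: recombinant kinase added to wells precoated with poly(Glu,Tyr)4:1 and incubated with compound in reaction buffer containing 5 μM ATP, 37 °C for 1 h; wells then washed before antibody detection.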

RAW264.7 [6] = experiment: Antiinflammatory activity in mouse RAW264.7 cells assessed as reduction in LPS-induced TNFalpha release measured after 24 hrs by ELISA; format: functional, cell-based; conditions: RAW264.7, 24 h
Procedure, shortened: (§2)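 RAW264.7 cells in DMEM with 10% FBS and 0.125% DMSO were incubated with compound, then primed with LPS 1 μg/mL for 24 h. Supernatant TNF-α and IL-6 measured by mouse ELISA. IC50 from log(inhibitor) versus normalized response nonlinear fit.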

RAW264.7 [7] = experiment: Antiinflammatory activity in mouse RAW264.7 cells assessed as reduction in LPS-induced IL6 release measured after 24 hrs by ELISA; format: functional, cell-based; conditions: RAW264.7, 24 h; procedure, shortened: as §2
[8] = Cytotoxicity against mouse RAW264.7 cells assessed as reduction in cell viability measured after 24 hrs by CCK8 assay; format: cell-based
Procedure, shortened: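 RAW264.7 cells were seeded in triplicate in DMEM and exposed to compound for 24 h. CCK-8 was added, incubated 1 h, and absorbance read at 450 nm with 570 nm reference. CC50 from log(inhibitor) versus normalized response nonlinear fit.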

Chain of Macrophage colony-stimulating factor 1 receptor (P07333 whole entry, the tested form may be a part): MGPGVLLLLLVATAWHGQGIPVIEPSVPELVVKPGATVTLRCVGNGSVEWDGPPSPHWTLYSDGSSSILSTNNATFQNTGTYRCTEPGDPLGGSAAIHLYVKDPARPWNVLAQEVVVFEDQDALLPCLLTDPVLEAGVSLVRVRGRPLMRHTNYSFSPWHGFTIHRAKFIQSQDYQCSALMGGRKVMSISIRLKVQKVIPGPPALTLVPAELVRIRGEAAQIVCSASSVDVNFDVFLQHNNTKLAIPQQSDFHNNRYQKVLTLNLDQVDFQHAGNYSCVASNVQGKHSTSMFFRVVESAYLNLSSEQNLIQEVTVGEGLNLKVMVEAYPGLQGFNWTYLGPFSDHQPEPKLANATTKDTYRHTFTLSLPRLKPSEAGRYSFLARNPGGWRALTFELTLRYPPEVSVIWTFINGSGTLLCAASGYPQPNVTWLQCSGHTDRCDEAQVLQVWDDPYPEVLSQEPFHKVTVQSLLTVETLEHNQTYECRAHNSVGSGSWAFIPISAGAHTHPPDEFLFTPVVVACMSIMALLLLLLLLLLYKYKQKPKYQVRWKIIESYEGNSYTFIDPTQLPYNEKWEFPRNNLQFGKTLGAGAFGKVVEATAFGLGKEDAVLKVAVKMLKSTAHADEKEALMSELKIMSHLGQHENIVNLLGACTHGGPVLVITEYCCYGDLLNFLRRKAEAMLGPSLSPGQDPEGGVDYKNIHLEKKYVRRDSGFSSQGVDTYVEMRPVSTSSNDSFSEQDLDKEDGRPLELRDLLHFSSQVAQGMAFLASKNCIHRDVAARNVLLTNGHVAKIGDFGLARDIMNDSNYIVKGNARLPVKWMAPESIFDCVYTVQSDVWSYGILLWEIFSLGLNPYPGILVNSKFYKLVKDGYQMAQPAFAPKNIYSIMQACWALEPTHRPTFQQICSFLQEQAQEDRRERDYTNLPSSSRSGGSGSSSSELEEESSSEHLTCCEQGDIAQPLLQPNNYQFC
Chain of Fibroblast growth factor receptor 3 (P22607 whole entry, the tested form may be a part): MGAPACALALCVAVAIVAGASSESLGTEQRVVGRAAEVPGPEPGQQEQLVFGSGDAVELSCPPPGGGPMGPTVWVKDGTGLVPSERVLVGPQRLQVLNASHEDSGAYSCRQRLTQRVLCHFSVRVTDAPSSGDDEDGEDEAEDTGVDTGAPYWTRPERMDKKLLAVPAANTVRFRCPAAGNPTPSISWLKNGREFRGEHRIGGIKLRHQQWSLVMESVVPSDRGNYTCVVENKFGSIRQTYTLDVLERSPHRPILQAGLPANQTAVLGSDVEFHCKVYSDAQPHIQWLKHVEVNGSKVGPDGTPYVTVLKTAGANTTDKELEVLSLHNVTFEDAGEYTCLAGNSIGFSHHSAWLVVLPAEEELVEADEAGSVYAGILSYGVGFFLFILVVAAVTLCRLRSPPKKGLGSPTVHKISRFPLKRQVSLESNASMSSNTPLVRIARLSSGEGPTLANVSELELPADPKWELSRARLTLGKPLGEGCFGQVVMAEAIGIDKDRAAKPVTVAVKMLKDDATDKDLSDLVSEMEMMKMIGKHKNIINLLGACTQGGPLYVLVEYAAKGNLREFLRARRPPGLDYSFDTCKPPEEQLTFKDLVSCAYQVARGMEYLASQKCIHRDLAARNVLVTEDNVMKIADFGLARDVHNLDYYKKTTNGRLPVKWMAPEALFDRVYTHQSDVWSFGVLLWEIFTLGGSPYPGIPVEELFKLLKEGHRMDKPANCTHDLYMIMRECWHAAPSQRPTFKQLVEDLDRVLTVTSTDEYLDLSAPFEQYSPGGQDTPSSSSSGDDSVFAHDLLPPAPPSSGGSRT
Chain of Fibroblast growth factor receptor 2 (P21802 whole entry, the tested form may be a part): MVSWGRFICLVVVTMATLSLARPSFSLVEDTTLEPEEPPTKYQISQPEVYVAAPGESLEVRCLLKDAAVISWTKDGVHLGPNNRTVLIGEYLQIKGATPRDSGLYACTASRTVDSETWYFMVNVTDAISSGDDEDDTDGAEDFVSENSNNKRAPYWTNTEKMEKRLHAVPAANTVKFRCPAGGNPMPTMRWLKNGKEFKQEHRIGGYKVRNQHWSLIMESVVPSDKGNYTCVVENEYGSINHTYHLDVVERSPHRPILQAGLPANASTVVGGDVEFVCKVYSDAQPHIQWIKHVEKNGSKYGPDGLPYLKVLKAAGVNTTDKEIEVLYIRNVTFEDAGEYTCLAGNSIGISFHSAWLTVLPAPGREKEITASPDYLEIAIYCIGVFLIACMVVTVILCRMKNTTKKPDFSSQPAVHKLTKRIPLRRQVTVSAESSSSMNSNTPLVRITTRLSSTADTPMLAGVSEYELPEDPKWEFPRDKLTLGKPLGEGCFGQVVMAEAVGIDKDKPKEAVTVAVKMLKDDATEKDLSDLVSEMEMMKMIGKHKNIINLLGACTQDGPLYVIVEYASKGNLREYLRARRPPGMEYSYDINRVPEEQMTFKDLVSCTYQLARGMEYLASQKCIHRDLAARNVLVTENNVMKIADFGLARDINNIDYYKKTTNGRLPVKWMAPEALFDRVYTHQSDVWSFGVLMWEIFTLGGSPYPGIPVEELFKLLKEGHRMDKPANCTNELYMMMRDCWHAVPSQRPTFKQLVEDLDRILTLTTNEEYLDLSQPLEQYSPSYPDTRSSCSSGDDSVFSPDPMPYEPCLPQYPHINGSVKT
Chain of Fibroblast growth factor receptor 4 (P22455 whole entry, the tested form may be a part): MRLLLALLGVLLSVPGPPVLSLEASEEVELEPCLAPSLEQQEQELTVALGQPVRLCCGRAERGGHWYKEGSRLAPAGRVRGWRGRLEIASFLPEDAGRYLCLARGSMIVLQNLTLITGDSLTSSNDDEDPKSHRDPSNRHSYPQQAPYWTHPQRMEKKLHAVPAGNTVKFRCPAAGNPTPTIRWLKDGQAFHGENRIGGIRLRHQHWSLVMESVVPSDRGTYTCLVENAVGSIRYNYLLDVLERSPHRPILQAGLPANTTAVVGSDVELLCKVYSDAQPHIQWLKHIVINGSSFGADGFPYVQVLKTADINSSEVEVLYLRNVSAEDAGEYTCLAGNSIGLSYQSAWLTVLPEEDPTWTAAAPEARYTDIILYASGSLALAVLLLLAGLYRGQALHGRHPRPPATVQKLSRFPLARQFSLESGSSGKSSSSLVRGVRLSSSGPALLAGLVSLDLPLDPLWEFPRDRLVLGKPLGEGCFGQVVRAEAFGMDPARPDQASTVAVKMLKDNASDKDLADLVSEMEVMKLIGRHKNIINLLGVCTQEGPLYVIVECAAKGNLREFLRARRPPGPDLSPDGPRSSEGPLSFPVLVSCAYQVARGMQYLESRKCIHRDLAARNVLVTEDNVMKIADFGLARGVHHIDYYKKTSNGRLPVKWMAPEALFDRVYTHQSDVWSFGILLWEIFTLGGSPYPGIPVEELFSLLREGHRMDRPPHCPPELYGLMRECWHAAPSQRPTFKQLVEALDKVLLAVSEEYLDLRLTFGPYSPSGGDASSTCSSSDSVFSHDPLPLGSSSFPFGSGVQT
Chain of Fibroblast growth factor receptor 1 (P11362 whole entry, the tested form may be a part): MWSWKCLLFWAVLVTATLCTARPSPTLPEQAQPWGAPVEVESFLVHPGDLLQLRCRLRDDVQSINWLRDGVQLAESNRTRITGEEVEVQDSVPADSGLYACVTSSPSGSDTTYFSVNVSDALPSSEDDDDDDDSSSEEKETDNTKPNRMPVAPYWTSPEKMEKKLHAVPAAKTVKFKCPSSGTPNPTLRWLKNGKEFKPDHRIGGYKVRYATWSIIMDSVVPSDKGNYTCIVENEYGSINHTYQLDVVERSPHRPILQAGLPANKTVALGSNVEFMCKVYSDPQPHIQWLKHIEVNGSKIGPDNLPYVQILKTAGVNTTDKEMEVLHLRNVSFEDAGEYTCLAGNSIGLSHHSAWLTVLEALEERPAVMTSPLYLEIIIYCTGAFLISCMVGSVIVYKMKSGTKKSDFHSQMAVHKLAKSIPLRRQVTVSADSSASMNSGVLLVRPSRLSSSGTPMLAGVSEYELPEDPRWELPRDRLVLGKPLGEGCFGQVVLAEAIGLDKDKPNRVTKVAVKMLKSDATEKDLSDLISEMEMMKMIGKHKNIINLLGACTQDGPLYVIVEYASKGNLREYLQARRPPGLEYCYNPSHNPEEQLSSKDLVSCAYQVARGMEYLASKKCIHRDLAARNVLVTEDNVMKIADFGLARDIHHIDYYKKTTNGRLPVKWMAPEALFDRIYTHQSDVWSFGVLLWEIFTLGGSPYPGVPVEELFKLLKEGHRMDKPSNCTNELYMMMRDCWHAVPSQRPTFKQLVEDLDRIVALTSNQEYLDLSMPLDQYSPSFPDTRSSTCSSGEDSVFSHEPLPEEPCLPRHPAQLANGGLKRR

Compound: Cc1ccc(C(=O)Nc2ccc(C(F)(F)F)cc2)cc1C#Cc1cc(-c2cnn(C)c2)cnc1N
- IC50 [1]: 3 nM

Compound: COc1cc(NC(=O)c2ccc(C)c(C#Cc3cc(C(N)=O)cnc3N)c2)cc(OC)c1
- IC50 [1]: 3.5 nM

Compound: Cc1ccc(C(=O)Nc2ccc(Cl)c(Cl)c2)cc1C#Cc1cc(-c2cnn(C)c2)cnc1N
- IC50 [1]: 10.8 nM

Compound: CNC(=O)c1cnc(N)c(C#Cc2cc(C(=O)Nc3cc(OC)cc(OC)c3)ccc2C)c1
- IC50 [1]: 8.1 nM

Compound: COc1cc(NC(=O)c2cccc(C#Cc3cc(-c4cnn(C)c4)cnc3N)c2)cc(OC)c1
- IC50 [1]: 16.1 nM

Compound: Cc1ccc(C(=O)Nc2ccccc2)cc1C#Cc1cc(-c2cnn(C)c2)cnc1N
- IC50 [1]: 6.5 nM

Compound: COC(=O)c1cnc(N)c(C#Cc2cc(C(=O)Nc3cc(OC)cc(OC)c3)ccc2C)c1
- IC50 [1]: 5.5 nM

Compound: COc1cc(NC(=O)c2ccc(C)c(C#Cc3cc(-c4cnn(C)c4)cnc3N)c2)cc(OC)c1
- IC50 [1]: 2.6 nM

Compound: COc1cc(NC(=O)c2ccc(C)c(C#Cc3cccnc3N)c2)cc(OC)c1
- IC50 [1]: 28.5 nM

Compound: Cc1ccc(C(=O)Nc2ccccc2Cl)cc1C#Cc1cc(-c2cnn(C)c2)cnc1N
- IC50 [1]: 318 nM

Compound: COc1ccccc1NC(=O)c1ccc(C)c(C#Cc2cc(-c3cnn(C)c3)cnc2N)c1
- IC50 [1]: 20.2 nM

Compound: Cc1cc(C(=O)Nc2ccc(Cl)cc2)ccc1C#Cc1cc(-c2cnn(C)c2)cnc1N
- IC50 [1]: > 1000 nM

Compound: COc1cc(NC(=O)c2ccc(C)c(C#Cc3cccnc3)c2)cc(OC)c1
- IC50 [1]: 219 nM

Compound: COc1cc(NC(=O)c2ccc(C(F)(F)F)c(C#Cc3cc(-c4cnn(C)c4)cnc3N)c2)cc(OC)c1
- IC50 [1]: > 1000 nM

Compound: COc1cc(NC(=O)c2ccc(C)c(C#Cc3cc(Cl)cnc3N)c2)cc(OC)c1
- IC50 [1]: 16.6 nM

Compound: COc1cc(NC(=O)c2ccc(C)c(C#Cc3cncc4ccccc34)c2)cc(OC)c1
- IC50 [1]: 23.4 nM
- IC50 [2]: > 1000 nM
- IC50 [3]: > 1000 nM
- IC50 [4]: > 1000 nM
- IC50 [5]: > 1000 nM

Compound: COc1cc(NC(=O)c2ccc(Cl)c(C#Cc3cc(-c4cnn(C)c4)cnc3N)c2)cc(OC)c1
- IC50 [1]: 6.5 nM

Compound: Cc1ccc(C(=O)N(C)c2ccc(Cl)cc2)cc1C#Cc1cc(-c2cnn(C)c2)cnc1N
- IC50 [1]: > 1000 nM

Compound: COc1cc(NC(=O)c2ccc(C(C)C)c(C#Cc3cc(-c4cnn(C)c4)cnc3N)c2)cc(OC)c1
- IC50 [1]: > 1000 nM

Compound: Cc1ccc(NC(=O)c2ccc(Cl)cc2)cc1C#Cc1cc(-c2cnn(C)c2)cnc1N
- IC50 [1]: 7.2 nM

Compound: COc1cc(NC(=O)c2ccc(C)c(C#Cc3cnc4cccnn34)c2)cc(OC)c1
- IC50 [1]: 25.1 nM

Compound: COc1cc(NC(=O)c2ccc(F)c(C#Cc3cc(-c4cnn(C)c4)cnc3N)c2)cc(OC)c1
- IC50 [1]: 160 nM

Compound: FC(F)(F)c1ccc(CNc2ccc(Cc3c[nH]c4ncc(Cl)cc34)cn2)cn1 [PEXIDARTINIB]
- IC50 (RAW264.7 [6]): 400 nM
- IC50 (RAW264.7 [7]): 430 nM
- CC50 at 24 h [8]: 20.5 µM

Compound: Cc1ccc(C(=O)Nc2cccc(C(F)(F)F)c2)cc1C#Cc1cc(-c2cnn(C)c2)cnc1N
- IC50 [1]: 2.4 nM

Compound: COc1cc(NC(=O)c2ccc(OC)c(C#Cc3cc(-c4cnn(C)c4)cnc3N)c2)cc(OC)c1
- IC50 [1]: 263 nM

Compound: Cc1ccc(C(=O)Nc2ccc(CN3CCN(C)CC3)c(C(F)(F)F)c2)cc1C#Cc1cncc2ccccc12
- IC50 [1]: 46 nM

Compound: Cc1ccc(C(=O)Nc2ccc(Cl)cc2Cl)cc1C#Cc1cc(-c2cnn(C)c2)cnc1N
- IC50 [1]: 5.9 nM

Compound: COc1ccc(NC(=O)c2ccc(C)c(C#Cc3cc(-c4cnn(C)c4)cnc3N)c2)cc1
- IC50 [1]: 1.4 nM

Compound: Cc1ccc(C(=O)Nc2cccc(Cl)c2)cc1C#Cc1cc(-c2cnn(C)c2)cnc1N
- IC50 [1]: 1.3 nM

Compound: Cc1ccc(CNc2ccc(Cl)cc2)cc1C#Cc1cc(-c2cnn(C)c2)cnc1N
- IC50 [1]: > 1000 nM

Compound: COc1cccc(NC(=O)c2ccc(C)c(C#Cc3cc(-c4cnn(C)c4)cnc3N)c2)c1
- IC50 [1]: 1.4 nM
